The source of these data is ChEMBL document CHEMBL1629439, “High-throughput identification of antibacterials against methicillin-resistant Staphylococcus aureus (MRSA) and the transglycosylase” (Bioorg Med Chem, 2010).

In brackets after ≈: the same amount, converted by molar mass.

Experiment [1] concerns Staphylococcus aureus. Description: Antimicrobial activity against Staphylococcus aureus ATCC 29213 after 18 to 24 hrs by alamar blue assay.
Experiment [2] deals with Stenotrophomonas maltophilia. The experiment in a line: Antimicrobial activity against Stenotrophomonas maltophilia ATCC 13637 after 18 to 24 hrs by alamar blue assay. It is filed as functional. As to conditions: Stenotrophomonas maltophilia, ATCC 13637; read-out: MIC. The procedure, abridged: (§1)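 Broth microdilution per NCCLS in Mueller-Hinton broth, 8-point twofold dilutions, 384-well format. Exponential-phase cells at 5 × 10^5 cells/ml incubated with compound 18–24 h at 37 °C, then 20% Alamar blue added and fluorescence read. MIC90 taken as the lowest concentration preventing at least 90% bacterial growth.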

Another experiment relates to Escherichia coli. The experiment in a line: Antimicrobial activity against Escherichia coli ATCC […] after 18 to 24 hrs by alamar blue assay. The format is functional. As to conditions: Escherichia coli; read-out: MIC. The method in brief:
as §1
For orientation: The colour change of resazurin is a common sign of viable cells or microbes.

Experiment [3] relates to Mycolicibacterium smegmatis. The experiment in a line: Antimicrobial activity against Mycobacterium smegmatis BCRC 11565 after 18 to 24 hrs by alamar blue assay. The format is functional. As to conditions: Mycolicibacterium smegmatis, BCRC 11565; read-out: MIC. The method in brief: as §1
Experiment [4] concerns Staphylococcus aureus. The experiment in a line: Antimicrobial activity against methicillin-resistant Staphylococcus aureus ATCC 33592 after 18 to 24 hrs by alamar blue assay. The format is functional. The note with it: Staphylococcus aureus, ATCC 33592; read-out: MIC. The method in brief:
(§2)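 Broth microdilution per NCCLS standard, Mueller-Hinton broth, 8-point twofold dilutions; exponentially growing cells at 5 10^5 cells/ml with compound, 18–24 h at 37 C; 20% Alamar blue added, fluorescence read; MIC90 taken as lowest concentration preventing at least 90% growth.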

Experiment [5] concerns Staphylococcus aureus. Description: Antimicrobial activity against oxacillin- and methicillin-resistant Staphylococcus aureus isolate Sa-OXA-R2 after 18 to 24 hrs by alamar blue assay. The format is functional. The procedure, abridged:
as §2

Experiment [6] has as its system Staphylococcus aureus. Description: Antimicrobial activity against methicillin-resistant Staphylococcus aureus isolate NTUH4722 after 18 to 24 hrs by alamar blue assay. It is filed as functional. The method in brief: as §2
For another experiment, the system named is Serratia marcescens. The experiment in a line: Antimicrobial activity against Serratia marcescens ATCC 14756 after 18 to 24 hrs by alamar blue assay. It is filed as functional. The note with it: Serratia marcescens, ATCC 14756; read-out: MIC. The procedure, abridged:
as §1

A further experiment concerns Pseudomonas aeruginosa. The experiment in a line: Antimicrobial activity against Pseudomonas aeruginosa ATCC 25619 after 18 to 24 hrs by alamar blue assay. It is filed as functional. As to conditions: Pseudomonas aeruginosa, ATCC 25619; read-out: MIC. The method in brief: as §1
In a further experiment the test system is Acinetobacter baumannii. Description: Antimicrobial activity against Acinetobacter baumannii ATCC 49139 after 18 to 24 hrs by alamar blue assay. The format is functional. The note with it: Acinetobacter baumannii, ATCC 49139; read-out: MIC. The procedure, abridged:
as §1

The test system of the next experiment is Bacillus subtilis. The experiment in a line: Antimicrobial activity against Bacillus subtilis ATCC 23857 after 18 to 24 hrs by alamar blue assay. It is filed as functional. The method in brief:
as §1

For the compound `O=C(Nc1nnc(-c2ccccc2Cl)o1)c1nc2ccccc2s1`, the MIC (usually the lowest concentration that inhibits growth of the organism) in the experiment on Staphylococcus aureus [1] is 2 µg/mL (≈ 5.61 µM); in experiment [2], above 256 µg/mL; in the experiment on Escherichia coli it was above 256 µg/mL; in experiment [3] it was 0.5 µg/mL (≈ 1.4 µM); in the experiment on Staphylococcus aureus [4], 2 µg/mL (≈ 5.61 µM); with Staphylococcus aureus [5] it was 32 µg/mL (≈ 89.7 µM). For the same compound, the minimum inhibitory concentration (MIC) in the experiment on Staphylococcus aureus [6] was 2 µg/mL (≈ 5.61 µM); with Serratia marcescens it was above 256 µg/mL; in the experiment on Pseudomonas aeruginosa, above 256 µg/mL; in the experiment on Acinetobacter baumannii it was above 256 µg/mL; with Bacillus subtilis it was 0.5 µg/mL (≈ 1.4 µM).

For the compound `O=C(Nc1nnc(-c2ccc(Cl)cc2)o1)c1cccc(C(F)(F)F)c1`, the MIC was 1 µg/mL (≈ 2.72 µM) in the experiment with Staphylococcus aureus [1]; above 256 µg/mL in experiment [2]; above 256 µg/mL in the experiment on Escherichia coli; 0.5 µg/mL (≈ 1.36 µM) in experiment [3]; 0.5 µg/mL (≈ 1.36 µM) in the experiment with Staphylococcus aureus [4]; 0.125 µg/mL (≈ 0.34 µM) in the experiment with Staphylococcus aureus [5]. Moreover, the MIC is 0.125 µg/mL (≈ 0.34 µM) in the experiment on Staphylococcus aureus [6]; above 256 µg/mL in the experiment with Serratia marcescens; above 256 µg/mL in the experiment with Pseudomonas aeruginosa; above 256 µg/mL in the experiment with Acinetobacter baumannii; 0.5 µg/mL (≈ 1.36 µM) in the experiment with Bacillus subtilis.

With `O=C(Nc1ccc2oc(-c3ccncc3)nc2c1)c1ccc([N+](=O)[O-])o1`, the MIC in the experiment with Staphylococcus aureus [1] was 2 µg/mL (≈ 5.71 µM); in experiment [2], 32 µg/mL (≈ 91.4 µM); in the experiment on Escherichia coli it was 256 µg/mL (≈ 731 µM); in experiment [3], 0.5 µg/mL (≈ 1.43 µM); in the experiment on Staphylococcus aureus [4] it was 4 µg/mL (≈ 11.4 µM); in the experiment on Staphylococcus aureus [5], above 4 µg/mL. For the same compound, the MIC against Staphylococcus aureus [6] was 2 µg/mL (≈ 5.71 µM); with Serratia marcescens it was 32 µg/mL (≈ 91.4 µM); in the experiment with Pseudomonas aeruginosa, 128 µg/mL (≈ 365 µM); with Acinetobacter baumannii, 12 µg/mL (≈ 34.3 µM); with Bacillus subtilis, 0.06 µg/mL (≈ 0.171 µM).

For the compound `O=C(Nc1cccc(C2=Nc3ccccc3C2)c1)c1ccc([N+](=O)[O-])o1`, the minimal inhibitory concentration (MIC) in the experiment on Staphylococcus aureus [1] amounted to 0.5 µg/mL (≈ 1.44 µM); in experiment [2], 32 µg/mL (≈ 92.1 µM); in the experiment with Escherichia coli, 256 µg/mL (≈ 737 µM); in experiment [3], 0.5 µg/mL (≈ 1.44 µM); in the experiment with Staphylococcus aureus [4], 0.25 µg/mL (≈ 0.72 µM); in the experiment with Staphylococcus aureus [5], 0.5 µg/mL (≈ 1.44 µM). The minimum inhibitory concentration (MIC) against Staphylococcus aureus [6] came out at 0.5 µg/mL (≈ 1.44 µM); in the experiment with Serratia marcescens, 32 µg/mL (≈ 92.1 µM); in the experiment with Pseudomonas aeruginosa, 128 µg/mL (≈ 369 µM); in the experiment on Acinetobacter baumannii, 12 µg/mL (≈ 34.5 µM); against Bacillus subtilis, 0.06 µg/mL (≈ 0.173 µM).

`O=C(Nc1nnc(-c2ccc(F)cc2)o1)c1cccc(Cl)c1`: the MIC against Staphylococcus aureus [1] is 1 µg/mL (≈ 3.15 µM); in [2], above 256 µg/mL; with Escherichia coli, above 256 µg/mL; in [3] it was 0.5 µg/mL (≈ 1.57 µM); in the experiment on Staphylococcus aureus [4], 0.5 µg/mL (≈ 1.57 µM); against Staphylococcus aureus [5], 4 µg/mL (≈ 12.6 µM). Moreover, the MIC in the experiment with Staphylococcus aureus [6] was 1 µg/mL (≈ 3.15 µM); in the experiment on Serratia marcescens, above 256 µg/mL; with Pseudomonas aeruginosa it was above 256 µg/mL; with Acinetobacter baumannii, above 256 µg/mL; in the experiment with Bacillus subtilis, 0.5 µg/mL (≈ 1.57 µM).

Consider `CCCCN(C)S(=O)(=O)c1ccc(C(=O)Nc2nnc(-c3cccc(OC)c3)o2)cc1`, for which the MIC was 4 µg/mL (≈ 9 µM) in the experiment on Staphylococcus aureus [1]; above 256 µg/mL in experiment [2]; above 256 µg/mL in the experiment on Escherichia coli; 0.5 µg/mL (≈ 1.12 µM) in [3]; 8 µg/mL (≈ 18 µM) in the experiment on Staphylococcus aureus [4]; 32 µg/mL (≈ 72 µM) with Staphylococcus aureus [5]. Also, the minimal inhibitory concentration (MIC) in the experiment on Staphylococcus aureus [6] is 16 µg/mL (≈ 36 µM); in the experiment with Serratia marcescens, above 256 µg/mL; in the experiment on Pseudomonas aeruginosa, above 256 µg/mL; in the experiment with Acinetobacter baumannii, above 256 µg/mL; in the experiment on Bacillus subtilis, 0.5 µg/mL (≈ 1.12 µM).

With `CCC1Sc2ccc(S(=O)(=O)Nc3ccc(C)cc3C)cc2NC1=O` (centres undefined), the minimum inhibitory concentration (MIC) with Staphylococcus aureus [1] is 1 µg/mL (≈ 2.66 µM); in [2] it was above 256 µg/mL; in the experiment on Escherichia coli, above 256 µg/mL; in [3] it was above 64 µg/mL; in the experiment on Staphylococcus aureus [4], 8 µg/mL (≈ 21.2 µM); in the experiment with Staphylococcus aureus [5] it was above 64 µg/mL. The MIC against Staphylococcus aureus [6] was 4 µg/mL (≈ 10.6 µM); in the experiment with Serratia marcescens, above 256 µg/mL; in the experiment on Pseudomonas aeruginosa, above 256 µg/mL; with Acinetobacter baumannii, above 256 µg/mL; against Bacillus subtilis it was below 0.03 µg/mL.

For the compound `O=C1c2cccc3c([N+](=O)[O-])ccc(c23)C(=O)N1Cc1cccnc1`, the MIC was 8 µg/mL (≈ 24 µM) in the experiment on Staphylococcus aureus [1]; above 256 µg/mL in experiment [2]; above 256 µg/mL with Escherichia coli; 4 µg/mL (≈ 12 µM) in experiment [3]; 2 µg/mL (≈ 6 µM) in the experiment with Staphylococcus aureus [4]; 8 µg/mL (≈ 24 µM) in the experiment on Staphylococcus aureus [5]. In addition, the minimal inhibitory concentration (MIC) against Staphylococcus aureus [6] is 8 µg/mL (≈ 24 µM); in the experiment on Serratia marcescens it was above 256 µg/mL; in the experiment with Pseudomonas aeruginosa it was above 256 µg/mL; with Acinetobacter baumannii, above 256 µg/mL; in the experiment with Bacillus subtilis it was 4 µg/mL (≈ 12 µM).

For the compound `CSc1nc2ccc(NC(=O)c3ccc([N+](=O)[O-])o3)cc2s1`, the MIC in the experiment with Staphylococcus aureus [1] stood at 1 µg/mL (≈ 2.98 µM); in [2], 32 µg/mL (≈ 95.4 µM); in the experiment on Escherichia coli it was 256 µg/mL (≈ 763 µM); in experiment [3] it was 0.5 µg/mL (≈ 1.49 µM); with Staphylococcus aureus [4], 1 µg/mL (≈ 2.98 µM); against Staphylococcus aureus [5] it was 1 µg/mL (≈ 2.98 µM). Moreover, the MIC against Staphylococcus aureus [6] is 1 µg/mL (≈ 2.98 µM); in the experiment with Serratia marcescens, 32 µg/mL (≈ 95.4 µM); with Pseudomonas aeruginosa, 128 µg/mL (≈ 382 µM); in the experiment on Acinetobacter baumannii it was 12 µg/mL (≈ 35.8 µM); in the experiment on Bacillus subtilis it was 0.06 µg/mL (≈ 0.179 µM).
